In ChEMBL document CHEMBL2016465, “Host-directed Inhibitors of Myxoviruses: Synthesis and in vitro Biochemical Evaluation” (ACS Med Chem Lett, 2011) one finds EC50 and CC50 data, which are given here for 28 molecules.

In data set [1] the test system is Measles morbillivirus. Put plainly: Antiviral activity against Measles virus MVi/Alaska USA/16.00 genotype H2 infected in african green monkey Vero cells assessed as reduction in viral-induced cytopathogenicity. It counts as functional, organism-based. To be noted: MVi/Alaska USA/16.00 genotype H2, Vero. In outline: (§1)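 Run on actively dividing cells. EC50 from four-parameter variable-slope nonlinear regression, reported as the average of four experiments ± SEM. Highest concentration tested was 75 μM.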
A general note: Protection from cytopathic effect is a common read-out in antiviral testing.

A further data set relates to Vero. Put plainly: (§2) Cytotoxicity against african green monkey Vero cells after 24 hrs by MTT assay. As to conditions: chlorocebus sabaeus, vero, 24 h. In kind it is cell-based. In outline: (§3)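 Run on confluent cell monolayers to reflect acute toxicity. CC50 is given as the range of two experiments. Highest concentration tested was 75 μM.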
For orientation: Formazan colour is commonly taken as a measure of viable cells.

Data set [2] in a line: as §2. In kind it is cell-based. As to conditions: chlorocebus sabaeus, Vero cells. Summed up: as §3
Data set [3] concerns Measles morbillivirus. The data set is described as follows: Antiviral activity against Measles virus. In kind it is functional, organism-based. Summed up: as §1
Data set [4] deals with Measles morbillivirus. The data set is described as follows: Antiviral activity against Measles virus MVi/Alaska USA/16.00 genotype H2 infected in african green monkey Vero cells measured 28 to 36 hrs post infection by cell based virus yield reduction assay. In kind it is functional, organism-based. As to conditions: MVi/Alaska USA/16.00 genotype H2, Vero. Summed up: as §1

A further data set deals with Human respirovirus 3. The data set is described as follows: Antiviral activity against Human parainfluenza virus 3. It counts as functional, organism-based.
In another data set the test system is Mumps virus. Put plainly: Antiviral activity against Mumps virus. As to conditions: Mumps orthorubulavirus. In kind it is functional, organism-based.
Data set [5] concerns Respiratory syncytial virus. Put plainly: Antiviral activity against Respiratory syncytial virus. It counts as functional, organism-based. To be noted: human respiratory syncytial virus.
The test system of data set [6] is unidentified influenza virus. The data set is described as follows: Antiviral activity against Influenza virus. It counts as functional, organism-based.
A further data set concerns Paramyxoviridae. Put plainly: Antiviral activity against Paramyxovirus measured 28 to 36 hrs post infection by cell based virus yield reduction assay. It counts as functional.

As to `COc1ccc(Cn2c(SC(C)C(=O)Nc3ccc(C)cc3Cl)nc3ccccc32)cc1` (stereo not drawn), in the data set on Measles morbillivirus [1], the EC50 worked out at 700 nM. The molecule further yielded a CC50 with Vero of over 75000 nM. Regarding `COc1ccc(-n2c(SC(C)C(=O)Nc3nc(C)cs3)nc3ccccc32)cc1` (racemic), the EC50 with Measles morbillivirus [1] was determined as 2800 nM. With `COc1ccc(-n2c(SC(C)C(=O)Nc3ccc(Cl)cn3)nc3ccccc32)cc1` (racemic), the EC50 in the data set on Measles morbillivirus [1] was over 75000 nM. For the molecule `CCOc1ccc(-n2c(SC(C)C(=O)Nc3ncc(Cl)cc3Cl)nc3ccccc32)cc1` (racemic), the EC50 in the data set on Measles morbillivirus [1] turned out to be 100 nM. In addition, the midpoint of cytotoxicity in data set [2], the CC50 at 24 h, lay at 18500 nM.

Consider `COc1ccc(-n2c(SC(C)C(=O)Nc3cc(Br)ccc3Br)nc3ccccc32)cc1` (racemic), for which the EC50 in the data set with Measles morbillivirus [1] is 1400 nM. For the molecule `COc1ccc(-n2c(SC(C)C(=O)Nc3ncc(Cl)cc3Cl)nc3ccccc32)cc1` (stereo not drawn), the EC50 in the data set with Measles morbillivirus [1] was 350 nM; with Measles morbillivirus [3], 200 nM. The same molecule came in with a CC50 in the data set on Vero of over 75000 nM.

For `COc1ccc(-n2c(SC(C)C(=O)Nc3nc(C)c(Cl)cc3Cl)nc3ccccc32)cc1` (racemic), the EC50 in the data set on Measles morbillivirus [1] amounted to 200 nM. For the same molecule, in data set [2], the CC50 at 24 h came to 7250 nM. Turning to `Cc1ccc(NC(=O)[C@H](C)Oc2nc3ccccc3n2Cc2ccccc2)c(Cl)c1`, the EC50 with Measles morbillivirus [1] was over 150000 nM.

Take `COc1ccc(-n2c(S[C@H](C)C(=O)Nc3ccc(C)cc3Cl)nc3ccccc32)cc1`: the half-maximal effective concentration (EC50) with Measles morbillivirus [1] stood at 200 nM. Regarding `CCOc1ccc(-n2c(SC(C)C(=O)Nc3cc(C)cc(C)n3)nc3ccccc32)cc1` (racemic), the EC50 in the data set with Measles morbillivirus [1] came out at 1200 nM. `COc1ccc(-n2c(SC(C)C(=O)Nc3ccc(C)cc3Cl)nc3ccccc32)cc1` (racemic): the EC50 is 30 nM in the data set on Measles morbillivirus [4]; 200 nM with Measles morbillivirus [1]; 10 nM in the data set with Human respirovirus 3; 10 nM in the data set on Mumps virus; 10 nM in data set [5]; 10 nM in data set [6]. A half-maximal response in the data set with Paramyxoviridae (EC50) required 10 nM. Also, the CC50 in the data set on Vero was over 75000 nM.

For the molecule `COc1ccc(-n2c(SC(C)C(=O)Nc3ncc(C)cc3Cl)nc3ccccc32)cc1` (racemic), the EC50 in the data set with Measles morbillivirus [1] is 50 nM. In data set [2], this molecule returned a CC50 at 24 h of 880 nM. In the case of `COc1ccc(-n2c(SC(C)C(=O)Nc3nc(C)c(Br)cc3Br)nc3ccccc32)cc1` (racemic), in the data set on Measles morbillivirus [1], the EC50 came to 500 nM. For the same molecule, in data set [2], the half-maximal cytotoxic concentration (CC50) at 24 h is 9700 nM.

`COc1ccc(-n2c(SC(C)C(=O)Nc3ncc(C(F)(F)F)cc3Cl)nc3ccccc32)cc1` (racemic): the EC50 with Measles morbillivirus [1] was found to be 400 nM. Further, in [2], half-maximal cytotoxicity (CC50 at 24 h) was put at 9200 nM. Regarding `COc1ccc(-n2c(CCC(=O)Nc3ccc(C)cc3Cl)nc3ccccc32)cc1`, the concentration giving a half-maximal response (EC50) with Measles morbillivirus [1] is over 150000 nM. Take `COc1ccc(-n2c([S+]([O-])C(C)C(=O)Nc3ccc(C)cc3Cl)nc3ccccc32)cc1` (stereo not drawn): the EC50 in the data set on Measles morbillivirus [1] is 1300 nM. Also, in the data set on Vero, the CC50 is over 75000 nM. `O=C(CSc1nc2ccccc2n1-c1ccccc1)Nc1ncc(Cl)cc1Cl` displayed an EC50 in the data set on Measles morbillivirus [3] of 700 nM. Regarding `COc1ccc(-n2c(S(=O)(=O)C(C)C(=O)Nc3ccc(C)cc3Cl)nc3ccccc32)cc1` (stereo not drawn), the EC50 in the data set with Measles morbillivirus [1] was over 150000 nM. For the molecule `COc1ccc(-n2c(SC(C)C(=O)Nc3nnc(C)c(C)n3)nc3ccccc32)cc1` (racemic), the EC50 with Measles morbillivirus [1] came out at 9300 nM. On to `COc1ccc(-n2c(SC(C)C(=O)Nc3cc(C)nn3C)nc3ccccc32)cc1` (racemic), for which, in the data set on Measles morbillivirus [1], the EC50 stood at 500 nM. This molecule gave a CC50 in the data set on Vero of 75000 nM. For `Cc1nnc(NC(=O)C(C)Sc2nc3ccccc3n2-c2ccc(F)cc2)nc1C` (racemic), the 50% effective concentration (EC50) in the data set with Measles morbillivirus [1] stood at 17400 nM. Take `COc1ccc(Cn2c(NC(C)C(=O)Nc3ccc(C)cc3Cl)nc3ccccc32)cc1` (stereo not drawn): the EC50 with Measles morbillivirus [1] is over 150000 nM. On to `COc1ccc(-n2c(SC(C)C(=O)Nc3cc(C)no3)nc3ccccc32)cc1` (racemic), for which the concentration for a half-maximal effect (EC50) with Measles morbillivirus [1] was determined as 400 nM. The same molecule came in with a CC50 in the data set with Vero of over 75000 nM. For `CC(Sc1nc2ccccc2n1-c1ccc(F)cc1)C(=O)Nc1ncc(Cl)cc1Cl` (racemic), in the data set with Measles morbillivirus [1], the EC50 came out at 100 nM. The same molecule yielded a CC50 at 24 h in [2] of 5900 nM. With `COc1ccc(-n2c(SC(C)C(=O)Nc3nc(C)cc(Cl)n3)nc3ccccc32)cc1` (racemic), in the data set with Measles morbillivirus [1], the EC50 is over 75000 nM.

In the case of `Cc1cccc(-n2c(SCC(=O)Nc3ncc(Cl)cc3Cl)nc3ccccc32)c1`, the EC50 with Measles morbillivirus [3] came to 2100 nM. On to `COc1ccc(-n2c(S[C@@H](C)C(=O)Nc3ccc(C)cc3Cl)nc3ccccc32)cc1`, for which the EC50 in the data set with Measles morbillivirus [1] was 300 nM.

Turning to `Cc1ccc(NC(=O)C(C)Sc2nc3ccccc3n2Cc2ccccc2)c(Cl)c1` (stereo not drawn), in the data set on Measles morbillivirus [1], the EC50 turned out to be 400 nM. This molecule also gave a CC50 with Vero of over 75000 nM.

Broadly, the EC50 is the midpoint of the concentration-response curve. As a reminder, the CC50 is the concentration at which the toxic effect on the cells reaches its halfway point.
